Test results as given in ChEMBL document CHEMBL4257446, “Synthesis and biological evaluation of chalcone-linked pyrazolo[1,5-a]pyrimidines as potential anticancer agents” (Medchemcomm, 2017).
pIC50: −log10 of the molar value. Activity calls are given as the source filed them. The calls are words filed in the database; no cut-off is given here.

How the values were obtained:
[1] = system: A549; experiment: Antiproliferative activity against human A549 cells after 24 hrs by MTT assay; assay type: functional, cell-based; conditions: A549, 24 h
In short: (§1)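 Cells exposed to a range of compound concentrations; viability read by MTT assay. IC50 (concentration giving 50% growth inhibition) calculated and reported as mean ± S.D. of three independent experiments, each run in triplicate.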

[2] = system: DU-145; experiment: Antiproliferative activity against human DU145 cells after 24 hrs by MTT assay; assay type: functional, cell-based; conditions: DU-145, 24 h; in short: as §1
[3] = system: MDA-MB-231; experiment: Antiproliferative activity against human MDA-MB-231 cells after 24 hrs by MTT assay; assay type: functional, cell-based; conditions: MDA-MB-231, 24 h; in short: as §1
[4] = system: HEK293; experiment: Antiproliferative activity against HEK293 cells after 24 hrs by MTT assay; assay type: cell-based; conditions: Homo sapiens, HEK293, 24 h
[5] = system: A549; experiment: Cell cycle arrest in human A549 cells assessed as accumulation of cells at G2/M phase at 2 uM after 24 hrs by propidium iodide staining-based flow cytometric analysis (reference value: 20.4%); assay type: functional
[6] = system: HEK293; experiment: Induction of apoptosis in HEK293 cells assessed as effect on p53 levels after 24 hrs by Western blot analysis; assay type: cell-based; conditions: human, hek293, 24 h
[7] = system: A549; experiment: Induction of apoptosis in human A549 cells assessed as decrease in Bcl2 levels at 2 uM after 24 hrs by Western blot analysis; assay type: functional, cell-based
In short: (§2)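 A549 cells given 2 μM final concentration for 24 h. Total lysate probed by western blot for apoptosis-related proteins (Bax, p53, p21, caspase-3, Bcl2). Erlotinib served as positive control and untreated cells as negative control.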

[8] = system: A549; experiment: Induction of apoptosis in human A549 cells assessed as increase in Bax levels at 2 uM after 24 hrs by Western blot analysis; assay type: functional, cell-based; in short: as §2
[9] = system: HEK293; experiment: Induction of apoptosis in HEK293 cells assessed as effect on Bax levels after 24 hrs by Western blot analysis; assay type: cell-based; conditions: human, hek293, 24 h
[10] = system: HEK293; experiment: Induction of apoptosis in HEK293 cells assessed as effect on p21 levels after 24 hrs by Western blot analysis; assay type: cell-based; conditions: human, hek293, 24 h
[11] = system: A549; experiment: Induction of apoptosis in human A549 cells assessed as decrease in pro-caspase-9 levels at 2 uM after 24 hrs by Western blot analysis; assay type: functional, cell-based
[12] = system: A549; experiment: Induction of apoptosis in human A549 cells assessed as increase in p21 levels at 2 uM after 24 hrs by Western blot analysis; assay type: functional, cell-based; in short: as §2
[13] = system: A549; experiment: Induction of apoptosis in human A549 cells assessed as increase in p53 levels at 2 uM after 24 hrs by Western blot analysis; assay type: functional, cell-based; in short: as §2
[14] = system: A549; experiment: Decrease in STAT3 protein expression in human A549 cells in STAT3 levels at 2 uM after 24 hrs by Western blot analysis; assay type: functional, cell-based
In short: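 A549 cells exposed at 2 μM final concentration and collected 24 h later. Total protein lysate extracted and immunoblotted with antibodies against the EGFR/STAT3 pathway proteins. Erlotinib-treated cells were the positive control and untreated cells the negative control.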

[15] = system: HEK293; experiment: Induction of apoptosis in HEK293 cells assessed as effect on Bcl2 levels after 24 hrs by Western blot analysis; assay type: cell-based; conditions: human, hek293, 24 h
[16] = system: HEK293; experiment: Cell cycle arrest in HEK293 cells after 24 hrs by propidium iodide staining-based flow cytometric analysis; conditions: human, hek293, 24 h

| SMILES | pIC50 [1] | pIC50 [2] | pIC50 [3] | pIC50 [4] | other results |
| --- | --- | --- | --- | --- | --- |
| COc1ccc(-c2cc(C(=O)/C=C/c3cc(OC)c(OC)c(OC)c3)nc3cc(-c4ccccc4)nn23)cc1OC | 4.81 | 4.83 | 4.78 | 4.33 | – |
| COc1ccc(/C=C/C(=O)c2cc(-c3cc(OC)c(OC)c(OC)c3)n3nc(-c4ccccc4)cc3n2)cc1 | 4.67 | 4.77 | 4.78 | 4.33 | – |
| COc1ccc(-c2cc(/C=C/C(=O)c3cc(OC)c(OC)c(OC)c3)nc3cc(-c4ccccc4)nn23)cc1OC | 5.14 | 5.08 | 5.33 | 4.46 | Activity [5]: 33.11%; Activity [6]: Non-Toxic; Activity [7]: Active; Activity [8]: Active; Activity [9]: Non-Toxic; Activity [10]: Non-Toxic; Activity [11]: Active; Activity [12]: Active; Activity [13]: Active; Activity [14]: Active; Activity [15]: Non-Toxic; Activity [16]: Non-Toxic |
| COc1ccc(C(=O)/C=C/c2cc(-c3ccc(OC)c(OC)c3)n3nc(-c4ccccc4)cc3n2)cc1 | 4.92 | 4.84 | 4.86 | 4.40 | – |
| COc1cc(-c2cc(C(=O)/C=C/c3ccc(Cl)cc3)nc3cc(-c4ccccc4)nn23)cc(OC)c1OC | 4.62 | 4.71 | 4.67 | 4.27 | – |
| COc1ccc(/C=C/C(=O)c2cc(-c3ccc(OC)c(OC)c3)n3nc(-c4ccccc4)cc3n2)cc1 | 4.72 | 4.83 | 4.66 | 4.29 | – |
| COc1ccc(C(=O)/C=C/c2cc(-c3ccc(OC)cc3)n3nc(-c4ccccc4)cc3n2)cc1 | 5.54 | 5.07 | 5.20 | 4.44 | Activity [5]: 29.6%; Activity [6]: Non-Toxic; Activity [7]: Active; Activity [8]: Active; Activity [9]: Non-Toxic; Activity [10]: Non-Toxic; Activity [11]: Active; Activity [12]: Active; Activity [13]: Active; Activity [14]: Active; Activity [15]: Non-Toxic; Activity [16]: Non-Toxic |
| COc1cc(-c2cc(/C=C/C(=O)c3ccc(C)cc3)nc3cc(-c4ccccc4)nn23)cc(OC)c1OC | 4.71 | 4.57 | 4.62 | 4.30 | – |
| COc1cc(-c2cc(/C=C/C(=O)c3ccc(Cl)cc3)nc3cc(-c4ccccc4)nn23)cc(OC)c1OC | 4.81 | 4.53 | 4.49 | ≤ 4.00 | – |
| COc1cc(-c2cc(C(=O)/C=C/c3ccc(C)cc3)nc3cc(-c4ccccc4)nn23)cc(OC)c1OC | 4.70 | 4.66 | 4.73 | 4.25 | – |
| COc1ccc(/C=C/C(=O)c2cc(-c3cc(OC)c(OC)c(OC)c3)n3nc(-c4ccccc4)cc3n2)cc1OC | 4.69 | 4.81 | 4.85 | 4.39 | – |
| COc1ccc(-c2cc(/C=C/C(=O)c3ccc(C)cc3)nc3cc(-c4ccccc4)nn23)cc1OC | 4.76 | 4.57 | 4.70 | 4.20 | – |
| COc1cc(/C=C/C(=O)c2cc(-c3cc(OC)c(OC)c(OC)c3)n3nc(-c4ccccc4)cc3n2)cc(OC)c1OC | 4.59 | 4.75 | 4.74 | 4.39 | – |

Second part, led by results:

| pIC50 [1] | pIC50 [2] | pIC50 [3] | SMILES | pIC50 [4] | other results |
| --- | --- | --- | --- | --- | --- |
| 4.69 | 4.46 | 4.61 | COc1cc(C(=O)/C=C/c2cc(-c3cc(OC)c(OC)c(OC)c3)n3nc(-c4ccccc4)cc3n2)cc(OC)c1OC | ≤ 4.00 | – |
| 4.81 | 4.67 | 4.77 | COc1ccc(-c2cc(/C=C/C(=O)c3ccc(Cl)cc3)nc3cc(-c4ccccc4)nn23)cc1OC | 4.36 | – |
| 4.73 | 4.81 | 4.63 | COc1ccc(-c2cc(C(=O)/C=C/c3ccccc3)nc3cc(-c4ccccc4)nn23)cc1OC | 4.19 | – |
| 5.07 | 4.86 | 5.00 | COc1ccc(-c2cc(/C=C/C(=O)c3ccccc3)nc3cc(-c4ccccc4)nn23)cc1 | 4.27 | – |
| 5.41 | 5.14 | 5.59 | COc1ccc(C(=O)/C=C/c2cc(-c3ccc(OC)c(OC)c3)n3nc(-c4ccccc4)cc3n2)cc1OC | 4.49 | Activity [5]: 29.5%; Activity [6]: Non-Toxic; Activity [7]: Active; Activity [8]: Active; Activity [9]: Non-Toxic; Activity [10]: Non-Toxic; Activity [11]: Active; Activity [12]: Active; Activity [13]: Active; Activity [14]: Active; Activity [15]: Non-Toxic; Activity [16]: Non-Toxic |
| 5.13 | 4.79 | 5.06 | COc1ccc(-c2cc(/C=C/C(=O)c3ccc(OC)c(OC)c3)nc3cc(-c4ccccc4)nn23)cc1 | 4.31 | – |
| 4.97 | 5.00 | 4.93 | COc1ccc(-c2cc(/C=C/C(=O)c3ccccc3)nc3cc(-c4ccccc4)nn23)cc1OC | 4.29 | – |
| 5.03 | 4.92 | 4.94 | COc1ccc(-c2cc(/C=C/C(=O)c3ccc(C)c(C)c3)nc3cc(-c4ccccc4)nn23)cc1OC | 4.34 | – |
| 4.97 | 4.81 | 4.87 | COc1cc(-c2cc(/C=C/C(=O)c3ccc(C)c(C)c3)nc3cc(-c4ccccc4)nn23)cc(OC)c1OC | 4.14 | – |
| 4.66 | 4.65 | 4.62 | COc1ccc(-c2cc(C(=O)/C=C/c3ccc(Cl)cc3)nc3cc(-c4ccccc4)nn23)cc1OC | 4.41 | – |
| 4.75 | 4.52 | 4.74 | COc1ccc(C(=O)/C=C/c2cc(-c3cc(OC)c(OC)c(OC)c3)n3nc(-c4ccccc4)cc3n2)cc1OC | 4.09 | – |
| 4.75 | 4.79 | 4.72 | COc1cc(-c2cc(C(=O)/C=C/c3ccccc3)nc3cc(-c4ccccc4)nn23)cc(OC)c1OC | 4.35 | – |
| 4.84 | 4.60 | 4.88 | COc1ccc(C(=O)/C=C/c2cc(-c3cc(OC)c(OC)c(OC)c3)n3nc(-c4ccccc4)cc3n2)cc1 | 4.10 | – |
| 4.98 | 4.74 | 4.83 | C#Cc1cccc(Nc2ncnc3cc(OCCOC)c(OCCOC)cc23)c1 [ERLOTINIB] | 4.52 | Activity [5]: 24.5%; Activity [14]: inactive; Activity [16]: Non-Toxic |
| 4.74 | 4.46 | 4.80 | COc1cc(-c2cc(/C=C/C(=O)c3ccccc3)nc3cc(-c4ccccc4)nn23)cc(OC)c1OC | ≤ 4.00 | – |
| 4.65 | 4.71 | 4.65 | COc1ccc(-c2cc(C(=O)/C=C/c3ccc(C)cc3)nc3cc(-c4ccccc4)nn23)cc1OC | 4.24 | – |
